A selection: hits, their analogues and other compounds. The true share with any hit is near 2.8%.
RAM network inh: blocks the yeast RAM network; AID 868; S. cerevisiae dse1pr::URA3 reporter, 5-FOA growth OD615, 2 d; analog-sensitive cbk1-as2 kinase mutant strain; inhibition, % at 50 µM; 190,000 tested, 1.8% active;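 active = inhibition above a set limit, 3 SD over mean compound inhibition, cut at about 8.4% in these data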;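 note: inhibition rescues growth on 5-FOA so higher OD means more RAM inhibition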
Yeast life ext: yeast lifespan extension; S. cerevisiae growth with nicotinamide, OD615; deaD strain in restrictive glucose medium; inhibition of the nicotinamide effect, % at 10 µM; 130,000 tested, 0.68% active;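 active = inhibition above a set limit, placed 3 SD over the median of all compounds, cut at about 26% in these data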
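Assay system: engineered S. cerevisiae DeaD replicative-lifespan strain, galactose-grown log-phase cells; medium: restrictive CSMM-D dextrose medium; also added: nicotinamide, 1.5 mM, co-present with compound; schedule: 48 h compound exposure at 30 °C, humidified; detection: absorbance at 615 nm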
TNAP inh no acc: inhibitors of human TNAP without phosphate acceptor. P05186. purified TNAP, CDP-star luminescence, 30 min. inhibition, % at 20 µM. 200,000 tested, 0.26% active. AID 1012;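 active = tissue-nonspecific alkaline phosphatase inhibition above about 50% at 20 µM in the single-dose screen, limit read from the data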
Target sequence (P05186 whole entry, looked up): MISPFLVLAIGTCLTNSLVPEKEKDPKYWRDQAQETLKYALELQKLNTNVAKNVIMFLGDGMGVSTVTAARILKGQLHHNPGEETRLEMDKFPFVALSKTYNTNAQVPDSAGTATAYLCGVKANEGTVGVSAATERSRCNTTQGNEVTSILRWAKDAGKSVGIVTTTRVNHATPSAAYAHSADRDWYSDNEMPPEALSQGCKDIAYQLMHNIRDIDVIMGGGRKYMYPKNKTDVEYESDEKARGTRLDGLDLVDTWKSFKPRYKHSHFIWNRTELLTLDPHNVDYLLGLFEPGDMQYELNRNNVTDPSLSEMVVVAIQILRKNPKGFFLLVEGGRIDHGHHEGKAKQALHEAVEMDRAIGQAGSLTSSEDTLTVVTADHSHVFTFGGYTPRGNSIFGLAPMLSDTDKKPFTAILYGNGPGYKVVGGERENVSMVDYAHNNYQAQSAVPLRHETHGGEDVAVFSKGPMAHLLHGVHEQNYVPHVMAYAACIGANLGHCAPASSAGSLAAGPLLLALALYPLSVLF
TNAP inh hiacc: inhibitors of human TNAP at high phosphate acceptor concentration. P05186. purified TNAP, CDP-star luminescence, 1 M DEA. inhibition, % at 20 µM. 200,000 tested, 0.03% active. AID 1135;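 active = over 50% inhibition of tissue-nonspecific alkaline phosphatase at 20 µM in the single-dose screen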
BB579 growth dn: chemicals that inhibit yeast BB579 growth in restrictive medium (lifespan-shortening candidates); S. cerevisiae BB579 growth, OD615, 48 h; inhibition, % at 10 µM; 140,000 tested, 0.51% active; AID 804;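 active = inhibition above a set limit, 3 SD over the mean compound inhibition, cut at about 44% in these data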
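Assay system: S. cerevisiae DeaD strain BB579 yeast. Medium: CSMM-D restrictive synthetic medium containing dextrose (glucose). Times: 4 h cell preincubation, 48 h compound exposure, 30 °C humidified. Signal: OD615 turbidity measurement. Benchmarks: positive control amphotericin B 10 µg/mL.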
TNAP act hiacc: TNAP (human) activation, high acceptor; purified TNAP, CDP-star luminescence, 1 M DEA, 30 min; hits give high values; 0 = EDTA background, 1 = DMSO-only activity; activation factor at 20 µM; 200,000 tested, under 10 active;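 active = activation factor at least 2 at 20 µM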
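Measured by: Luminescent substrate turnover signal | Test system: Human TNAP | Input: TNAP 1/800 final | Dosing: 20 µM single point | Schedule: 30 min, room temperature | Controls: EDTA wells as negative control, DMSO wells as positive control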
RAM efflux-def: RAM network inhibitors in efflux-deficient yeast | shares compounds with RAM network inh | S. cerevisiae efflux-deficient reporter strain, 5-FOA growth OD615, 2 days | max inhibition, % | 1,200 tested, under 10 active; call rule not given here
Large screens that a line does not name were inactive (follow-up assays come after a bar, where shown).

Cc1ccc(N/N=C/c2c(C)c(C#N)c(=O)n(C)c2O)cc1C	RAM network inh 13 (no result: Yeast life ext, BB579 growth dn) | RAM efflux-def inactive
COc1cc(/C=C/c2cc(C(=O)O)c3ccccc3n2)cc(OC)c1O	RAM network inh 12 (no result: Yeast life ext, BB579 growth dn) | RAM efflux-def inactive
CCCCCCCCCC(=O)NNC(=O)c1c(O)c2ccccc2n(CCC)c1=O	none (no result: Yeast life ext, BB579 growth dn)
CCCC(=O)N(c1ccc(OCC)cc1)C1C=CS(=O)(=O)C1 (stereo unspecified)	none
N#Cc1ccc(-c2cccnc2)nc1SCc1ccc(Cl)c(Cl)c1	RAM network inh 13 | RAM efflux-def inactive
CN(C(=S)Nc1ccc(Oc2ccccc2)cc1)c1ccc(O)cc1	RAM network inh 14 | RAM efflux-def inactive
CCSC1=N/C(=C\c2ccc(-c3ccccc3[N+](=O)[O-])o2)C(=O)S1	RAM network inh 14 | RAM efflux-def inactive
CC(C)CSc1nc(N2CCOCC2)c2c(c1C#N)CC(C)(C)SC2	RAM network inh 22 | RAM efflux-def inactive
N#C/C(=C\c1c[nH]c2ccccc12)C(=O)Nc1ncc(Cc2ccc(Cl)cc2Cl)s1	RAM network inh 13.9 | RAM efflux-def inactive
COc1ccc(CCN(C(=S)Nc2ccccc2)C2CC(=O)N(c3ccccc3)C2=O)cc1 (stereo unspecified)	none
COc1ccc(-c2cc(C(=O)N3CCN(c4ccccc4)CC3)no2)cc1OC	none
CCN(CC)S(=O)(=O)c1ccc(NC(=O)CCC2CCCCC2)cc1	RAM network inh 11.6 | RAM efflux-def inactive
O=C(CC(Nc1ccccc1)C(=O)O)c1ccccc1 (stereo unspecified)	none
C=CCn1c(C)cc(C(=O)COC(=O)/C=C/c2cccc(OC)c2)c1C	RAM network inh 20 (no result: Yeast life ext, BB579 growth dn) | RAM efflux-def inactive
O=C(CSc1nc2cc(Cl)ccc2s1)N1CCCc2ccccc21	RAM network inh 11.5 | RAM efflux-def inactive
CCCN1C(=O)/C(=C/c2ccc(C)s2)SC1=Nc1ccc(OC)cc1	RAM network inh 20.7 | RAM efflux-def inactive
Cn1cccc1Cc1nnc(SCC(=O)Nc2ccc(Cl)cc2)n1-c1ccc(F)cc1	none
CCCSC1=N/C(=C\c2ccsc2)C(=O)S1	none
C=CCn1c(C)cc(C(=O)COC(=O)/C=C/c2ccc(OC)cc2)c1C	none (no result: Yeast life ext, BB579 growth dn)
CCOC(=O)c1c(C)[nH]c(C(=O)Cn2nnc(-c3ccccc3Cl)n2)c1C	none
COCCCNC(=S)N1CCCN(c2nc3c(C)c(C)ccc3cc2C#N)CC1	RAM network inh 16.2 (no result: Yeast life ext, BB579 growth dn) | RAM efflux-def inactive
Cn1c(N)c(C(=O)c2ccc(Cl)cc2)c(=O)n(C)c1=O	none
O=C(/C=C/c1ccc2c(c1)OCO2)NCCSCc1c(Cl)cccc1Cl	RAM network inh 15.1 | RAM efflux-def inactive
COc1ccc(CC2(CO)CCN(Cc3cccn3-c3ccccn3)CC2)cc1	none (no result: Yeast life ext, BB579 growth dn)
COc1ccc2c(CC(=O)OCC(=O)Nc3cc(C)c(C)cc3[N+](=O)[O-])coc2c1	RAM network inh 12.2 | RAM efflux-def inactive
CCOc1ccc(NC(=O)C(Cc2ccccc2)N2C(=O)c3cccc4cccc(c34)C2=O)cc1 (stereo unspecified)	none (no result: Yeast life ext, BB579 growth dn)
CCCCN(CCCC)C(=O)C[n+]1cccc(/C=N/O)c1	none (no result: Yeast life ext, BB579 growth dn)
N#CC1=C(N)Oc2n[nH]c(-c3ccc(F)cc3)c2C1c1cccnc1 (stereo unspecified)	none
CCn1c(C)cc(/C=C2/NC(=O)N(Cc3ccccc3F)C2=O)c1C	none
Cc1ccc(C(=O)Nc2ccc(C(=O)O)cc2)cc1S(=O)(=O)NCc1ccccc1	RAM network inh 13 (no result: Yeast life ext, BB579 growth dn) | RAM efflux-def inactive
CCOC(=O)c1sc(-c2ccccc2)cc1NC(=O)c1ccc(S(=O)(=O)N(CCOC)CCOC)cc1	RAM network inh 18 | RAM efflux-def inactive
Cc1cc(N/N=C/c2ccccc2O)nc(-c2ccccc2O)n1	none
COc1ccccc1NC(=O)N1C2CCCC1CC(NC(=O)c1ccccc1)C2 (stereo unspecified)	none (no result: Yeast life ext, BB579 growth dn)
COc1cc(OC)cc(C(=O)N[C@H](C(=O)OCC(=O)Nc2ccc(C(N)=O)cc2)C(C)C)c1	none
CCN1C(=O)/C(=C/c2cnn(CC)c2C)SC1=S	none

High-throughput results (PubChem)
